Experimental data: ChEMBL document CHEMBL3864174, “Scaffold-Hopping of Aurones: 2-Arylideneimidazo[1,2-a]pyridinones as Topoisomerase IIα-Inhibiting Anticancer Agents” (ACS Med Chem Lett, 2016)
Active and inactive are the calls of the source. No cut-off for these calls is given here.

Legend:
[1] = target: DNA topoisomerase 2-alpha (Homo sapiens) (UniProt P11388); experiment: Inhibition of human Topo2alpha-mediated kDNA decatenation at 100 uM after 30 mins by SDS-based agarose gel electrophoresis
[2] = target: DNA topoisomerase 2-alpha (Homo sapiens) (UniProt P11388); experiment: Poison activity at human Topo2alpha using pUC19 as substrate assessed as DNA cleavage-complex formation at 100 uM measured after 20 mins by ethidium bromide staining based SDS-agarose gel electrophoresis
MCF7 [3] = experiment: Induction of apoptosis in human MCF7 cells assessed as increase in BAX expression at 75 nM after 48 hrs by Western blot analysis relative to control; format: functional
[4] = Binding affinity to DNA (unknown origin) assessed as occurrence of hypochromism after 1 hr by UV-Vis spectrophotometric analysis
In short: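 UV absorption of DNA near 260 nm, recorded with and without increasing compound concentrations; hypochromism was taken as the binding read-out.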

[5] = target: Cyclin-dependent kinase 1 (Homo sapiens) (UniProt P06493); experiment: Inhibition of CDK1 phosphorylation at Thr-161 residue in human MCF7 cells at 50 nM after 48 hrs by Western blot analysis relative to control; format: cell-based
In short: (§1)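 Western blot of MCF-7 lysates after treatment across a concentration series. Probes were CDK1, pCDK1 (Thr 161) and cleaved caspase 3 (17 kDa). Bands were quantified by densitometry as fold change versus untreated control, with at least three repeats.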

[6] = (§2) Cytotoxicity against HEK293T cells assessed as cells growth inhibition after 48 hrs by MTT assay; format: functional, cell-based; conditions: Homo sapiens, HEK-293T
In short: (§3)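 MTT colorimetric assay. HEK-293T (kidney line) and VERO cells were tested, and the IC50 was taken as the concentration giving 50% growth inhibition.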

HEK-293T [7] = experiment: as §2; format: functional, cell-based; conditions: Homo sapiens; in short: as §3
[8] = Cytotoxicity against African green monkey Vero cells assessed as cells growth inhibition after 48 hrs by MTT assay; format: toxicity, cell-based, Chlorocebus sabaeus; conditions: for IC50 at 48 h: African green monkey (Chlorocebus sabaeus), Vero cells; in short: as §3
MCF7 [9] = experiment: Cytotoxicity against human MCF7 cells assessed as cells growth inhibition after 48 hrs by MTT assay; format: functional, cell-based
[10] = Cytotoxicity against human MDA-MB-231 cells assessed as reduction in cell viability after 48 hrs by MTT assay; format: functional, cell-based; conditions: MDA-MB-231, 48 h
[11] = Cytotoxicity against human MDA-MB-468 cells assessed as reduction in cell viability after 48 hrs by MTT assay; format: functional, cell-based; conditions: MDA-MB-468, 48 h
[12] = (§4) Cytotoxicity against HEK293T cells assessed as reduction in colony formation after 48 hrs by crystal violet-staining based assay; format: functional; conditions: Homo sapiens, HEK-293T, read-out: LC50 (the source's name)
HEK-293T [13] = experiment: as §4; format: functional; conditions: Homo sapiens
[14] = Cytotoxicity against African green monkey Vero cells assessed as reduction in colony formation after 48 hrs by crystal violet-staining based assay; format: toxicity, cell-based; conditions: chlorocebus sabaeus; for CC50 at 48 h: Vero cells, read-out: LC50; for Activity: vero, 48 h
MCF7 [15] = experiment: Cytotoxicity against human MCF7 cells assessed as reduction in colony formation after 48 hrs by crystal violet-staining based assay; format: functional, cell-based
MCF7 [16] = experiment: Induction of apoptosis in human MCF7 cells assessed as chromatin condensation up to 75 nM after 48 hrs by DAPI-nuclear staining based fluorescent microscopic analysis relative to control; format: functional, cell-based
In short: (§5)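 MCF-7 cells exposed to increasing compound concentrations for 48 h before DAPI was added. Nuclei were scored for chromatin condensation and fragmentation, counted as apoptotic nuclei versus untreated cells.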

MCF7 [17] = experiment: Induction of apoptosis in human MCF7 cells assessed as nuclear fragmentation up to 75 nM after 48 hrs by DAPI-nuclear staining based fluorescent microscopic analysis relative to control; format: functional, cell-based; in short: as §5
MCF7 [18] = experiment: Induction of apoptosis in human MCF7 cells assessed as increase in apoptotic nuclei at 75 nM after 48 hrs by DAPI-nuclear staining based fluorescent microscopic analysis relative to control; format: functional; in short: as §5
MCF7 [19] = experiment: Induction of apoptosis in human MCF7 cells assessed as increase in BAX expression at 50 nM after 48 hrs by Western blot analysis relative to control; format: functional
MCF7 [20] = experiment: Induction of apoptosis in human MCF7 cells assessed as decrease in BCL-XL expression at 50 nM after 48 hrs by Western blot analysis relative to control; format: functional
[21] = Downregulation of CDK1 expression in human MCF7 cells at 50 nM after 48 hrs by Western blot analysis relative to control; format: functional, cell-based; in short: as §1
[22] = Downregulation of p21 expression in human MCF7 cells at 50 nM after 48 hrs by Western blot analysis relative to control; format: functional, cell-based
[23] = Downregulation of p53 expression in human MCF7 cells at 50 nM after 48 hrs by Western blot analysis relative to control; format: functional, cell-based
MCF7 [24] = experiment: Induction of apoptosis in human MCF7 cells assessed as 19 kDa caspase-3 expression level at 50 nM after 48 hrs by Western blot analysis relative to control; format: functional
MCF7 [25] = experiment: Induction of apoptosis in human MCF7 cells assessed as increase in 17 kDa caspase-3 expression at 50 nM after 48 hrs by Western blot analysis relative to control; format: functional; in short: as §1
MCF7 [26] = experiment: Induction of apoptosis in human MCF7 cells assessed as increase in caspase-3 expression at 50 to 75 nM after 48 hrs by TRITC/DAPI-staining based fluorescent microscopic analysis; format: functional, cell-based
In short: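 Caspase 3 immunocytochemistry in MCF-7 cells after increasing compound concentrations. Signal was expressed as densitometric fold change versus untreated control, with at least three repeats.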

MCF7 [27] = experiment: Antiinvasive activity in human MCF7 cells assessed as reduction in number of invaded colonies at 25 to 75 nM after 48 hrs by crystal violet-staining based colony counting; format: functional, cell-based
In short: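 Matrigel invasion assay in MCF-7 cells exposed to rising compound concentrations; read-out is the number of invaded colonies versus an untreated control.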

MCF7 [28] = experiment: Inhibition of topoisomerase in human MCF7 cell nuclear lysates assessed as reduction in relaxation of supercoiled plasmid DNA NFkB substrate at 10 to 75 nM after 30 mins by ethidium bromide-staining based agarose gel electrophoresis
In short: (§6)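 Ex vivo topoisomerase assay using MCF-7 nuclear lysate with NFkB plasmid as substrate. Compound ranged from 10 nM to 75 nM, with lanes for plasmid alone and untreated lysate, and an etoposide lane at 45 µM.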

[29] = Cell cycle arrest in human MCF7 cells assessed as accumulation at G2/M phase at 50 nM after 48 hrs by propidium iodide-staining based FACS analysis (reference value: 41 +/- 2.8 %); format: functional
[30] = Cell cycle arrest in human MCF7 cells assessed as accumulation at subG1 phase at 100 nM after 48 hrs by propidium iodide-staining based FACS analysis (reference value: 0.8 +/- 0.1 %); format: functional
[31] = Inhibition of tubulin polymerization in human MCF7 cells assessed as suppression of protein assembly after 15 mins by spectrophotometric analysis; format: cell-based
MCF7 [32] = experiment: Inhibition of alpha tubulin in human MCF7 cells assessed as distortion in tubulin assembly at 50 to 75 uM by FITC/propidium iodide-staining based assay; format: cell-based
In short: (§7)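 MCF-7 cells were immunostained for α-tubulin with FITC and counterstained with propidium iodide for nuclei. Merged images were inspected for assembly distortion and abnormal mitotic spindles.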

MCF7 [33] = experiment: Inhibition of alpha tubulin in human MCF7 cells assessed as formation of abnormal mitotic spindle at 50 to 75 uM by FITC/propidium iodide-staining based assay; format: cell-based; in short: as §7
MCF7 [34] = experiment: Induction of apoptosis in human MCF7 cells assessed as decrease in BCL-XL expression at 75 nM after 48 hrs by Western blot analysis relative to control; format: functional
[35] = Downregulation of CDK1 expression in human MCF7 cells at 75 nM after 48 hrs by Western blot analysis relative to control; format: functional, cell-based; in short: as §1
[36] = target: Cyclin-dependent kinase 1 (Homo sapiens) (UniProt P06493); experiment: Inhibition of CDK1 phosphorylation at Thr-161 residue in human MCF7 cells at 75 nM after 48 hrs by Western blot analysis relative to control; format: cell-based; in short: as §1
[37] = Downregulation of p21 expression in human MCF7 cells at 75 nM after 48 hrs by Western blot analysis relative to control; format: functional, cell-based
[38] = Downregulation of p53 expression in human MCF7 cells at 75 nM after 48 hrs by Western blot analysis relative to control; format: functional, cell-based
MCF7 [39] = experiment: Induction of apoptosis in human MCF7 cells assessed as 19 kDa caspase-3 expression level at 75 nM after 48 hrs by Western blot analysis relative to control; format: functional
MCF7 [40] = experiment: Induction of apoptosis in human MCF7 cells assessed as increase in 17 kDa caspase-3 expression at 75 nM after 48 hrs by Western blot analysis relative to control; format: functional; in short: as §1
[41] = Cell cycle arrest in human MCF7 cells assessed as accumulation at G2/M phase at 70 nM after 48 hrs by propidium iodide-staining based FACS analysis (reference value: 41 +/- 2.8 %); format: functional
MCF7 [42] = experiment: Inhibition of topoisomerase in human MCF7 cell nuclear lysates assessed as reduction in relaxation of supercoiled plasmid DNA NFkB substrate at 10 to 70 nM after 30 mins by ethidium bromide-staining based agarose gel electrophoresis; in short: as §6
[43] = chlorocebus sabaeus, vero, 48 h

Sequence of DNA topoisomerase 2-alpha (Homo sapiens) (P11388 whole entry): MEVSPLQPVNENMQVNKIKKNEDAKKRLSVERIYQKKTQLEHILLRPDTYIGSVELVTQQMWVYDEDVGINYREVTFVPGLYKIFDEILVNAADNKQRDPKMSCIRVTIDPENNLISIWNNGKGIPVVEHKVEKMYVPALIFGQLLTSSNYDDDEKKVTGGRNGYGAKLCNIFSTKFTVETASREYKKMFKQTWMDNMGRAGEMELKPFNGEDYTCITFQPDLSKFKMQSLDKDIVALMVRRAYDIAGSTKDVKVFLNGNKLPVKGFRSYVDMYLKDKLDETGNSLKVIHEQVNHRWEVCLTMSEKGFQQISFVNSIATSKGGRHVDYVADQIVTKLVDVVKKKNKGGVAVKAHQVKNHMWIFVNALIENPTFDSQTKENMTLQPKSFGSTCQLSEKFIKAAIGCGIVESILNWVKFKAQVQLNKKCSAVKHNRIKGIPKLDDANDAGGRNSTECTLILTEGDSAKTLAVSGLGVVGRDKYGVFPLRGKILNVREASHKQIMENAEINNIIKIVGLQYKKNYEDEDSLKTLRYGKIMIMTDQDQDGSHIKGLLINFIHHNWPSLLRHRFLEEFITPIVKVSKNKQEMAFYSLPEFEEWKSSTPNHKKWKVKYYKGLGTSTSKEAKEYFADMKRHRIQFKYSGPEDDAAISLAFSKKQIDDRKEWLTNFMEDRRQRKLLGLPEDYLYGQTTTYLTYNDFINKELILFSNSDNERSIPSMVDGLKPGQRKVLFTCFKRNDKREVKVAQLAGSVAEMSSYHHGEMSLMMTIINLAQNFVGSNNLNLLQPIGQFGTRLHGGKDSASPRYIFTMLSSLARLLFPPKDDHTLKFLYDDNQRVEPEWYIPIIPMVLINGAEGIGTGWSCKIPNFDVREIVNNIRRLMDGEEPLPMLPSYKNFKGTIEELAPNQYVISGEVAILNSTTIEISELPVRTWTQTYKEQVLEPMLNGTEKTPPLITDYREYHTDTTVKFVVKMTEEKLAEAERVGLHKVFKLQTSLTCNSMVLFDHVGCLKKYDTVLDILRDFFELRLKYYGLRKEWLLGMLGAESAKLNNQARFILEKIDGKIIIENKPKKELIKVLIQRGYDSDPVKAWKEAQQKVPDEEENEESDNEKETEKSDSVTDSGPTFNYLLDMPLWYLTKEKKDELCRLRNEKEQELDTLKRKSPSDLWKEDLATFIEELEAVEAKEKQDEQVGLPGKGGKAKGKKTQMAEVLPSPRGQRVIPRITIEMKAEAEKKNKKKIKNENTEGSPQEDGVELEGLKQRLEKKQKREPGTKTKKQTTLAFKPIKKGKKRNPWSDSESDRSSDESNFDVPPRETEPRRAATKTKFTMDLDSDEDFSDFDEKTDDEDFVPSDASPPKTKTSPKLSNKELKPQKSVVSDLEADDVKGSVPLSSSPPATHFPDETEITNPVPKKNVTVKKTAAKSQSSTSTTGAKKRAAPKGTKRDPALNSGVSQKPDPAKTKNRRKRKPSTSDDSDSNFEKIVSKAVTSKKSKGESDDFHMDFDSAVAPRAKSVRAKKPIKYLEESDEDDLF
Sequence of Cyclin-dependent kinase 1 (Homo sapiens) (P06493 whole entry, looked up): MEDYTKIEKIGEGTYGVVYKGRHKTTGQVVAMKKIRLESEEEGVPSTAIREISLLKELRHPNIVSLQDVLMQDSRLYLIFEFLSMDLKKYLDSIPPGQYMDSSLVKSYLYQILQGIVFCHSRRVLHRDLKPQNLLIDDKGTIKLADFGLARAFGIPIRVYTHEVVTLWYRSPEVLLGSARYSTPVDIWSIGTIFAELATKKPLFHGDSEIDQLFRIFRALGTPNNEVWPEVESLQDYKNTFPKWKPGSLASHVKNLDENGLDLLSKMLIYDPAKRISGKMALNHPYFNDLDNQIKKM

In the case of `COc1ccc(/C=C2\N=C3C=CC=CN3C2=O)cc1`, the inhibition [1] is reported as “Active”, the Activity [2] is reported as “Active” and the “fold change (FC)” value (MCF7 [3]) is reported as 2. For the same compound, the Kb [4] was 2e+06 M⁻¹, the fold change (FC) [5] was 1.2 and the IC50 [6] was 60 nM. For the same compound, the “growth inhibition (GI)” value (HEK-293T [7]) was “Dose-dependent effect”, the IC50 at 48 h [8] was 1500 nM and the “growth inhibition (GI)” value [8, 43] was “Dose-dependent effect”. For the same compound, the “growth inhibition (GI)” value (MCF7 [9]) was “Dose-dependent effect”, the IC50 [10] was 64 nM and the IC50 [11] was 60 nM. For the same compound, the CC50 [12] was 60 nM, the Activity (HEK-293T [13]) was “Dose-dependent effect” and the CC50 at 48 h [14] was 1500 nM. The Activity [14] was “Dose-dependent effect”, the Activity (MCF7 [15]) was “Dose-dependent effect” and the Activity (MCF7 [16]) was “Active”. For the same compound, the Activity (MCF7 [17]) was “Active”, the “fold change (FC)” value (MCF7 [18]) was over 6 and the “fold change (FC)” value (MCF7 [19]) was 1.2. For the same compound, the “fold change (FC)” value (MCF7 [20]) was 0.9, the fold change (FC) [21] was 0.9 and the fold change (FC) [22] was 1.4. The fold change (FC) [23] was 1.4, the “fold change (FC)” value (MCF7 [24]) was 1.4 and the “fold change (FC)” value (MCF7 [25]) was 1.6. For the same compound, the Activity (MCF7 [26]) was “Dose-dependent effect”, the Activity (MCF7 [27]) was “Active” and the inhibition (MCF7 [28]) was “Active”. It also gave an Activity [29] of 80.1%, an Activity [30] of 20.2% and an IC50 [31] of 54 nM. For the same compound, the inhibition (MCF7 [32]) was “Active”, the inhibition (MCF7 [33]) was “Active” and the “fold change (FC)” value (MCF7 [34]) was 0.2. For the same compound, the fold change (FC) [35] was 0.2, the fold change (FC) [36] was 2 and the fold change (FC) [37] was 2.5. The fold change (FC) [38] was 2.5, the “fold change (FC)” value (MCF7 [39]) was 1.6 and the “fold change (FC)” value (MCF7 [40]) was 2.

In the case of `O=C1/C(=C/c2ccc(Br)cc2)N=C2C=CC=CN12`, the inhibition [1] is reported as “Active”, the Activity [2] is reported as “Active” and the Kb [4] is reported as 2.5e+06 M⁻¹. The IC50 [6] was 45 nM, the “growth inhibition (GI)” value (HEK-293T [7]) was “Dose-dependent effect” and the IC50 at 48 h [8] was 200 nM. For the same compound, the Activity [8, 43] was “Dose-dependent effect”, the “growth inhibition (GI)” value (MCF7 [9]) was “Dose-dependent effect” and the IC50 [10] was 76 nM. For the same compound, the IC50 [11] was 70 nM, the CC50 [12] was 20 nM and the Activity (HEK-293T [13]) was “Dose-dependent effect”. For the same compound, the CC50 at 48 h [14] was 1500 nM, the Activity [14] was “Dose-dependent effect” and the Activity (MCF7 [15]) was “Dose-dependent effect”. The Activity [30] was 19.9%, the Activity [41] was 33.2% and the IC50 [31] was 60 nM. For the same compound, the inhibition (MCF7 [42]) was “Active”.
